{
  "source": "ChEMBL document CHEMBL3784931",
  "about": "“Synthesis and evaluation of novel angiotensin II receptor 1 antagonists as anti-hypertension drugs” (Bioorg Med Chem, 2016)",
  "key": {"[1]": {"experiment": "Tmax in Wistar rat liver at 10 mg/kg, po after 0.5 to 72 hrs by HPLC analysis", "assay_type": "ADME, organism-based", "how_it_was_run": "(§1)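 Wistar rats were dosed orally and killed by abdominal aorta transection at 0.5, 1, 2, 4, 6, 8, 12, 24, 48 and 72 h. Organs were excised at once, minced and homogenized at 4 °C in normal saline to a 25% (w/v) homogenate. After spinning at 3000 × g, 4 °C, 10 min, supernatants were analysed by HPLC. Values are mean ± SEM, n = 5 per point.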"}, "[2]": {"experiment": "Elimination rate constant in Wistar rat lung at 10 mg/kg, po after 0.5 to 72 hrs by HPLC analysis", "assay_type": "ADME, organism-based", "how_it_was_run": "as §1"}, "[3]": {"experiment": "Acute toxicity in ICR mouse assessed as mortality at 2844.40 mg/kg, ig administered daily for 2 weeks measured during compound dosing", "assay_type": "organism-based", "conditions": "in vivo, po, 2844.4 mg/kg", "how_it_was_run": "(§2)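 ICR mice, sixty in total, half male and half female, 20 ± 2 g. Intragastric dosing at 1200, 1600, 2133.3, 2844.40, 5056.79 or 6742.38 mg/kg. Animals watched daily over two weeks for survival and physiological abnormalities or untoward reactions. Percent mortality recorded per dose group.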"}, "[4]": {"experiment": "Tmax in Wistar rat plasma at 10 mg/kg, po after 0.5 to 72 hrs by HPLC analysis", "assay_type": "ADME, organism-based", "how_it_was_run": "(§3)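 Wistar rats got an oral dose. Venous blood (0.5 mL) was taken predose and at 0.5, 1, 2, 4, 6, 8, 12, 24, 48 and 72 h, and plasma was spun 4000 × g, 4 °C, 10 min. Samples with internal standard were acetonitrile-precipitated, filtered and run on C18 reverse-phase HPLC with UV detection. Calibration used weighted regression of peak height ratio.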"}, "[5]": {"experiment": "Acute toxicity in ICR mouse assessed as mortality at 1200 mg/kg, ig administered daily for 2 weeks measured during compound dosing", "assay_type": "organism-based", "conditions": "in vivo, po", "how_it_was_run": "as §2"}, "[6]": {"experiment": "Elimination rate constant in Wistar rat plasma at 10 mg/kg, po after 0.5 to 72 hrs by HPLC analysis", "assay_type": "ADME, organism-based", "how_it_was_run": "as §3"}, "[7]": {"system": "Mus musculus", "experiment": "Acute toxicity in ICR mouse assessed as mobility at 1200 mg/kg, ig administered daily for 2 weeks measured during compound dosing", "assay_type": "organism-based", "conditions": "in vivo, po, 336 h", "how_it_was_run": "as §2"}, "[8]": {"system": "Mus musculus", "experiment": "Acute toxicity in ICR mouse assessed as skin changes at 1200 mg/kg, ig administered daily for 2 weeks measured during compound dosing", "assay_type": "organism-based", "conditions": "in vivo, po, 336 h", "how_it_was_run": "as §2"}, "[9]": {"experiment": "Tmax in Wistar rat spleen at 10 mg/kg, po after 0.5 to 72 hrs by HPLC analysis", "assay_type": "ADME, organism-based", "how_it_was_run": "as §1"}, "[10]": {"experiment": "Terminal half life in Wistar rat liver at 10 mg/kg, po after 0.5 to 72 hrs by HPLC analysis", "assay_type": "ADME, organism-based", "conditions": "read-out: beta t1/2 (converted)", "how_it_was_run": "as §1"}, "[11]": {"system": "Rattus norvegicus", "experiment": "Antihypertensive activity in spontaneous hypertensive rat model assessed as reduction in mean blood pressure at 10 mg/kg, po administered for 12 hrs", "assay_type": "functional, organism-based", "how_it_was_run": "(§4)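 Male SHRs were randomized, n = 6 per group. Compound was suspended in DMSO/oleic acid (1:4) and given by oral gavage; vehicle controls got the same volume of solvent. SBP and DBP were recorded in conscious animals by noninvasive tail-artery manometry. MBP = (SBP − DBP)/3 + DBP. Data are mean ± SEM, with p < 0.05 taken as significant.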"}, "[12]": {"experiment": "Elimination rate constant in Wistar rat heart at 10 mg/kg, po after 0.5 to 72 hrs by HPLC analysis", "assay_type": "ADME, organism-based", "how_it_was_run": "as §1"}, "[13]": {"system": "Mus musculus", "experiment": "Acute toxicity in ICR mouse assessed as aggressiveness at 1200 mg/kg, ig administered daily for 2 weeks measured during compound dosing", "assay_type": "organism-based", "conditions": "in vivo, po, 336 h", "how_it_was_run": "as §2"}, "[14]": {"experiment": "Tmax in Wistar rat heart at 10 mg/kg, po after 0.5 to 72 hrs by HPLC analysis", "assay_type": "ADME, organism-based", "how_it_was_run": "as §1"}, "[15]": {"experiment": "Cmax in Wistar rat lung at 10 mg/kg, po after 0.5 to 72 hrs by HPLC analysis", "assay_type": "ADME, organism-based", "set-up": "dose 10 mg/kg, route oral", "how_it_was_run": "as §1"}, "[16]": {"experiment": "Terminal half life in Wistar rat heart at 10 mg/kg, po after 0.5 to 72 hrs by HPLC analysis", "assay_type": "ADME, organism-based", "conditions": "read-out: beta t1/2 (converted)", "how_it_was_run": "as §1"}, "[17]": {"experiment": "Cmax in Wistar rat heart at 10 mg/kg, po after 0.5 to 72 hrs by HPLC analysis", "assay_type": "ADME, organism-based", "set-up": "dose 10 mg/kg, route oral", "how_it_was_run": "as §1"}, "[18]": {"experiment": "Cmax in Wistar rat spleen at 10 mg/kg, po after 0.5 to 72 hrs by HPLC analysis", "assay_type": "ADME, organism-based", "set-up": "dose 10 mg/kg, route oral", "how_it_was_run": "as §1"}, "[19]": {"system": "Rattus norvegicus", "experiment": "Antihypertensive activity in spontaneous hypertensive rat model assessed as mean blood pressure at 10 mg/kg, po administered for 2 hrs", "assay_type": "functional", "how_it_was_run": "as §4"}, "[20]": {"experiment": "Tmax in Wistar rat lung at 10 mg/kg, po after 0.5 to 72 hrs by HPLC analysis", "assay_type": "ADME, organism-based", "how_it_was_run": "as §1"}, "[21]": {"experiment": "Terminal half life in Wistar rat stomach at 10 mg/kg, po after 0.5 to 72 hrs by HPLC analysis", "assay_type": "ADME, organism-based", "conditions": "read-out: beta t1/2 (converted)", "how_it_was_run": "as §1"}, "[22]": {"experiment": "Acute toxicity in ICR mouse assessed as mortality at 6742.38 mg/kg, ig administered daily for 2 weeks measured during compound dosing", "assay_type": "organism-based", "conditions": "in vivo, po", "how_it_was_run": "as §2"}, "[23]": {"system": "Mus musculus", "experiment": "Acute toxicity in ICR mouse assessed as respiratory movements at 1200 mg/kg, ig administered daily for 2 weeks measured during compound dosing", "assay_type": "organism-based", "conditions": "in vivo, po, 336 h", "how_it_was_run": "as §2"}, "[24]": {"experiment": "Cmax in Wistar rat liver at 10 mg/kg, po after 0.5 to 72 hrs by HPLC analysis", "assay_type": "ADME, organism-based", "set-up": "dose 10 mg/kg, route oral", "how_it_was_run": "as §1"}, "[25]": {"system": "Heart", "experiment": "AUC (0 to 72 hrs) in Wistar rat heart at 10 mg/kg, po by HPLC analysis", "assay_type": "ADME, organism-based", "set-up": "time < 72 hr, dose 10 mg/kg, route oral", "conditions": "in vivo", "how_it_was_run": "as §1"}, "[26]": {"system": "Liver", "experiment": "AUC (0 to 72 hrs) in Wistar rat liver at 10 mg/kg, po by HPLC analysis", "assay_type": "ADME, organism-based", "set-up": "time < 72 hr, dose 10 mg/kg, route oral", "conditions": "in vivo", "how_it_was_run": "as §1"}, "[27]": {"system": "Kidney", "experiment": "AUC (0 to 72 hrs) in Wistar rat kidney at 10 mg/kg, po by HPLC analysis", "assay_type": "ADME, organism-based", "set-up": "dose 10 mg/kg, time < 72 hr, route oral", "conditions": "in vivo", "how_it_was_run": "as §1"}, "[28]": {"system": "Mus musculus", "experiment": "Acute toxicity in ICR mouse assessed as change in body weight at 1200 to 6742.38 mg/kg, ig administered daily for 2 weeks during compound dosing", "assay_type": "organism-based", "conditions": "in vivo, po, 336 h", "how_it_was_run": "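Male and female ICR mice (20 ± 2 g) received intragastric doses of 1200–6742.38 mg/kg. Body weight of surviving mice compared after two weeks of observation.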"}, "[29]": {"experiment": "Terminal half life in Wistar rat plasma at 10 mg/kg, po after 0.5 to 72 hrs by HPLC analysis", "assay_type": "ADME, organism-based", "conditions": "read-out: beta t1/2 (converted)", "how_it_was_run": "as §3"}, "[30]": {"experiment": "Elimination rate constant in Wistar rat kidney at 10 mg/kg, po after 0.5 to 72 hrs by HPLC analysis", "assay_type": "ADME, organism-based", "how_it_was_run": "as §1"}, "[31]": {"experiment": "Elimination rate constant in Wistar rat stomach at 10 mg/kg, po after 0.5 to 72 hrs by HPLC analysis", "assay_type": "ADME, organism-based", "how_it_was_run": "as §1"}},
  "note": "Activity calls are given as the source filed them. The calls are words filed in the database; no cut-off is given here.",
  "data": [
    {"smiles": "CCCCc1nc(Cl)c(C(=O)O)n1Cc1ccc(-c2ccccc2-c2noc(=O)[nH]2)cc1", "values": [
      {"measurement": "Tmax", "setting": "[1]", "result": 0.5, "unit": "h"},
      {"measurement": "k el", "setting": "[2]", "result": "1.64e-05", "unit": "s⁻¹"},
      {"measurement": "mortality at 336 h", "setting": "[3]", "result": 40, "unit": "%"},
      {"measurement": "Tmax", "setting": "[4]", "result": 2, "unit": "h"},
      {"measurement": "mortality at 336 h", "setting": "[5]", "result": 0, "unit": "%"},
      {"measurement": "k el", "setting": "[6]", "result": "1.11e-05", "unit": "s⁻¹"},
      {"measurement": "Activity", "setting": "[7]", "result": "Non-toxic"},
      {"measurement": "Activity", "setting": "[8]", "result": "Non-toxic"},
      {"measurement": "Tmax", "setting": "[9]", "result": 4, "unit": "h"},
      {"measurement": "half-life", "setting": "[10]", "result": 10.7, "unit": "h"},
      {"measurement": "Activity", "setting": "[11]", "result": "Active"},
      {"measurement": "k el", "setting": "[12]", "result": "2.11e-05", "unit": "s⁻¹"},
      {"measurement": "Activity", "setting": "[13]", "result": "Non-toxic"},
      {"measurement": "Tmax", "setting": "[14]", "result": 0.5, "unit": "h"},
      {"measurement": "Cmax", "setting": "[15]", "result": 9.16, "unit": "ng/g"},
      {"measurement": "half-life", "setting": "[16]", "result": 9.13, "unit": "h"},
      {"measurement": "Cmax", "setting": "[17]", "result": 8.87, "unit": "ng/g"},
      {"measurement": "Cmax", "setting": "[18]", "result": 8.84, "unit": "ng/g"},
      {"measurement": "Activity", "setting": "[19]", "result": 41, "unit": "mmHg"},
      {"measurement": "Tmax", "setting": "[20]", "result": 1, "unit": "h"},
      {"measurement": "half-life", "setting": "[21]", "result": 15.1, "unit": "h"},
      {"measurement": "mortality at 336 h", "setting": "[22]", "result": 100, "unit": "%"},
      {"measurement": "Activity", "setting": "[23]", "result": "Non-toxic"},
      {"measurement": "Cmax", "setting": "[24]", "result": 9.56, "unit": "ng/g"},
      {"measurement": "AUC", "setting": "[25]", "result": 200.41, "unit": "ng·h/g"},
      {"measurement": "AUC", "setting": "[26]", "result": 260.05, "unit": "ng·h/g"},
      {"measurement": "AUC", "setting": "[27]", "result": 202.97, "unit": "ng·h/g"},
      {"measurement": "Activity", "setting": "[28]", "result": "Non-toxic"},
      {"measurement": "half-life", "setting": "[29]", "result": 18.2, "unit": "h"},
      {"measurement": "k el", "setting": "[30]", "result": "1.11e-05", "unit": "s⁻¹"},
      {"measurement": "k el", "setting": "[31]", "result": "1.39e-05", "unit": "s⁻¹"}
    ]}
  ]
}
